Data published in ChEMBL document CHEMBL1156317, “Design and synthesis of conformationally constrained N,N-disubstituted 1,4-diazepanes as potent orexin receptor antagonists” (Bioorg Med Chem Lett, 2010).
Values belong to the molecule of their own block, whether it stands above or below them.

Columns and labels:
[1] = target: T1, Orexin/Hypocretin receptor type 1 (Homo sapiens, UniProt O43613); test: Binding affinity to OX1 receptor by radioligand displacement assay
T1 sequence (O43613 whole entry): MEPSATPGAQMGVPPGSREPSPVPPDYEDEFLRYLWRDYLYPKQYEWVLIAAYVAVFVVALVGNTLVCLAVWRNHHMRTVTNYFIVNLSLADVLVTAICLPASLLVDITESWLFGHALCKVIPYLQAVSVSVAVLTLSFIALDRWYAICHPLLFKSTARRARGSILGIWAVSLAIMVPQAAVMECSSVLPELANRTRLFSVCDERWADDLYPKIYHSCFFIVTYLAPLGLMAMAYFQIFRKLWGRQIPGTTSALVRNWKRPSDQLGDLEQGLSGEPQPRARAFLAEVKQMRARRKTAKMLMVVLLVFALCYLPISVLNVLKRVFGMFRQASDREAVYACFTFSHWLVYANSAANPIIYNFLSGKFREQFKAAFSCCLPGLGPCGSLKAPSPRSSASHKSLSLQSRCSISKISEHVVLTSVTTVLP
Outline: (§1)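 Displacement of a high-affinity radioligand bound to human orexin receptors. Values expressed as Ki.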

[2] = target: T1, Orexin/Hypocretin receptor type 1; test: Antagonist activity at OX1 receptor assessed as inhibition of calcium flux by FLIPR assay; format: functional
Outline: (§2)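 FLIPR assay on human orexin receptors, with calcium flux as the functional read-out of antagonism. Values expressed as IC50.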

Orexin receptor type 2 [3] = target: T2, Orexin receptor type 2 (Homo sapiens, UniProt O43614); test: Antagonist activity at OX2 receptor assessed as inhibition of calcium flux by FLIPR assay; format: functional; outline: as §2
T2 sequence (O43614 whole entry): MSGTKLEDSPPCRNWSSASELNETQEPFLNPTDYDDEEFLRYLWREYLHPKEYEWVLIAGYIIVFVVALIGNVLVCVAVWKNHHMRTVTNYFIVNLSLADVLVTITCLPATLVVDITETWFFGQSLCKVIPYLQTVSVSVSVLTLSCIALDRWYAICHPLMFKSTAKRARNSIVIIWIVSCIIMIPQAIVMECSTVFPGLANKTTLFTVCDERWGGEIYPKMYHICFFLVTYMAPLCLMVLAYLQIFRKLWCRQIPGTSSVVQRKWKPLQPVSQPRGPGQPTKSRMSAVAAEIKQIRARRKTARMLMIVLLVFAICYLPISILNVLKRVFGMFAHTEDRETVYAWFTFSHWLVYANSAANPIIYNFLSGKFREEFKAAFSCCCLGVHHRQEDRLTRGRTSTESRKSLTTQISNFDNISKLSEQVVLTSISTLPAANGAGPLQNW

Orexin receptor type 2 [4] = target: T2, Orexin receptor type 2; test: Binding affinity to OX2 receptor by radioligand displacement assay; outline: as §1
[5] = Cmax in rat at 10 mg/kg, po and 2 mg/kg, iv; format: ADME, organism-based; conditions: in vivo
Outline: (§3)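 Rats dosed orally at 10 mpk in VitE-TPGS and intravenously at 2 mpk in DMSO.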

[6] = AUC (0 to 24 hrs) in dog; format: ADME, organism-based, Canis lupus familiaris; parameters: time < 24 hr; conditions: plasma
[7] = Clearance in dog; format: ADME, organism-based, Canis lupus familiaris; conditions: in vivo
[8] = Oral bioavailability in rat at 10 mg/kg; format: ADME, organism-based; conditions: in vivo; outline: as §3
[9] = Lipophilicity, log P of the compound; format: physicochemical; conditions: octanol/water
[10] = AUC (0 to 24 hrs) in rat at 10 mg/kg, po and 2 mg/kg, iv; format: ADME, organism-based; conditions: plasma; outline: as §3
[11] = Protein binding in human; format: ADME, organism-based; conditions: in vivo, read-out: PB (converted)
[12] = Drug level in Sprague-Dawley rat plasma at 2 mg/kg, iv after 30 mins; format: ADME, organism-based; parameters: dose 2 mg/kg, route intravenous
Outline: (§4)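 Rats aged seven to ten weeks, anesthetized with isoflurane (5% in oxygen to induce, 2% by nose cone to maintain), kept at 37 °C. Compound given by tail-vein infusion at 2 mg/kg over 30 min. At the end of infusion, CSF taken from the cisterna magna, then plasma by cardiac puncture, then the brain harvested. All samples frozen on dry ice and analysed for compound levels.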

[13] = Half life in rat at 10 mg/kg, po and 2 mg/kg, iv; format: ADME, organism-based; conditions: in vivo; outline: as §3
[14] = Clearance in rat at 10 mg/kg, po and 2 mg/kg, iv; format: ADME, organism-based; conditions: in vivo; outline: as §3
[15] = Drug level in Sprague-Dawley rat brain at 2 mg/kg, iv after 30 mins; format: ADME, organism-based; parameters: dose 2 mg/kg, route intravenous; conditions: read-out: Drug uptake; outline: as §4
[16] = Cmax in dog; format: ADME, organism-based, Canis lupus familiaris; conditions: in vivo
[17] = Half life in dog; format: ADME, organism-based, Canis lupus familiaris; conditions: in vivo
[18] = Oral bioavailability in dog; format: ADME, organism-based, Canis lupus familiaris; conditions: in vivo
[19] = Protein binding in rat; format: ADME, organism-based; conditions: in vivo, read-out: PB (converted)
[20] = Drug level in Sprague-Dawley rat CSF at 2 mg/kg, iv after 30 mins; format: ADME, organism-based; parameters: dose 2 mg/kg, route intravenous; conditions: cerebrospinal fluid, read-out: Drug uptake; outline: as §4
[21] = Ratio of drug level in brain to plasma in Sprague-Dawley rat at 2 mg/kg, iv after 30 mins; format: ADME, organism-based; parameters: dose 2 mg/kg, route intravenous
Outline: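 Male/female unspecified Sprague–Dawley rats, 7–10 weeks old, under isoflurane anaesthesia (5% induction, 2% maintenance via nose cone) on a 37 °C warming blanket; compound given by tail-vein infusion, 2 mg/kg over 30 min. At end of infusion CSF taken from cisterna magna, plasma by cardiac puncture, brain harvested; samples frozen on dry ice and compound levels measured to give brain/plasma ratio.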

[22] = Apparent permeability across pig LLC-PK1 cells; format: ADME, cell-based, Sus scrofa
LLC-PK1 = test: Ratio of permeability from basolateral to apical side over apical to basolateral side in pig LLC-PK1 cells expressing MDR1

Ki [1]: 1 nM
IC50 [2]: 36 nM
IC50 (Orexin receptor type 2 [3]): 27 nM
Ki (Orexin receptor type 2 [4]): 0.2 nM
Structure (SMILES): Cc1ccc(-n2nccn2)c(C(=O)N2CCCN(c3ncc4cc(F)ccc4n3)CC2)c1

Cmax [5]: 300 nM
AUC(0-t) at 24 h [6]: 0.44 µM·h
clearance [7]: 12 mL/min/kg
IC50 [2]: 29 nM
IC50 (Orexin receptor type 2 [3]): 27 nM
bioavailability [8]: 2%
logP [9]: 2.91
AUC(0-t) [10]: 0.19 µM·h
fraction unbound [11]: 0.024
concentration at 0.5 h [12]: 664 nM
half-life [13]: 18 min
clearance [14]: 53 mL/min/kg
concentration at 0.5 h [15]: 462 nM
Cmax [16]: 230 nM
half-life [17]: 78 min
bioavailability [18]: 16%
fraction unbound [19]: 0.029
concentration at 0.5 h [20]: 19 nM
Kp at 0.5 h [21]: 0.7
Structure (SMILES): Cc1ccc(-n2nccn2)c(C(=O)N2CCCN(c3ncc4ccccc4n3)CC2)c1

Ki [1]: 2.3 nM
IC50 [2]: 42 nM
IC50 (Orexin receptor type 2 [3]): 65 nM
Ki (Orexin receptor type 2 [4]): 3.6 nM
Structure (SMILES): Cc1ccc(-n2nccn2)c(C(=O)N2CC3CC(C2)N(c2ncc4ccccc4n2)C3)c1 (racemic)

Ki [1]: 110 nM
IC50 [2]: 2500 nM
IC50 (Orexin receptor type 2 [3]): 6200 nM
Ki (Orexin receptor type 2 [4]): 155 nM
Structure (SMILES): Cc1ccc(-n2nccn2)c(C(=O)N2CC3CC(C2)N(c2ncc4ccccc4n2)C3)c1 (single isomer, unassigned; enantiomer A)

Cmax [5]: 150 nM
Ki [1]: 0.7 nM
AUC(0-t) at 24 h [6]: 0.49 µM·h
clearance [7]: 24 mL/min/kg
IC50 [2]: 24 nM
IC50 (Orexin receptor type 2 [3]): 44 nM
bioavailability [8]: 2%
logP [9]: 2.6
AUC(0-t) [10]: 0.23 µM·h
fraction unbound [11]: 0.064
concentration at 0.5 h [12]: 835 nM
half-life [13]: 42 min
clearance [14]: 45 mL/min/kg
concentration at 0.5 h [15]: 690 nM
Papp [22]: 37 ×10⁻⁶ cm/s
Ratio (LLC-PK1): 0.9
Cmax [16]: 510 nM
half-life [17]: 54 min
bioavailability [18]: 8%
fraction unbound [19]: 0.073
concentration at 0.5 h [20]: 60 nM
Ki (Orexin receptor type 2 [4]): 0.9 nM
Kp at 0.5 h [21]: 0.8
Structure (SMILES): Cc1ccc(-n2nccn2)c(C(=O)N2CC3CC(C2)N(c2ncc4ccccc4n2)C3)c1 (single isomer, unassigned; enantiomer B)

Continued, molecule first:

Structure (SMILES): Cc1ccc(-n2nccn2)c(C(=O)N2CC3CC2CN(c2ncc4ccccc4n2)C3)c1 (stereo unspecified)
Ki [1]: 12 nM
IC50 [2]: 77 nM
IC50 (Orexin receptor type 2 [3]): 110 nM
Ki (Orexin receptor type 2 [4]): 11 nM

Structure (SMILES): Cc1ccc(-n2nccn2)c(C(=O)N2CCC3CC2CN3c2ncc3cc(F)ccc3n2)c1 (racemic)
Ki [1]: 870 nM
IC50 [2]: > 5700 nM
IC50 (Orexin receptor type 2 [3]): > 10000 nM
Ki (Orexin receptor type 2 [4]): 260 nM

Structure (SMILES): Cc1ccc(-n2nccn2)c(C(=O)N2CC3CC2CCN3c2ncc3cc(F)ccc3n2)c1 (racemic)
Ki [1]: 1700 nM
IC50 [2]: 3900 nM
IC50 (Orexin receptor type 2 [3]): 3700 nM
Ki (Orexin receptor type 2 [4]): 3500 nM
